Results reported in ChEMBL document CHEMBL1140844, “2-[(3-Methoxyphenylethyl)phenoxy]-based ABCB1 inhibitors: effect of different basic side-chains on their biological properties” (J Med Chem, 2008).

How the values were obtained:
Caco-2 = experiment: Ratio of apparent permeability from basolateral to apical over apical to basolateral side of human Caco-2 cells after 120 mins by UV-visible spectroscopy; conditions: caco-2, 2 h
D(2) dopamine receptor [1] = biological target: T1, D(2) dopamine receptor (Homo sapiens, UniProt P14416); experiment: Displacement of [3H]spiroperidol from human cloned dopaminergic D2 receptor expressed in rat C6 cells; assay type: cell-based
[2] = biological target: T2, 5-hydroxytryptamine receptor 1A (Homo sapiens, UniProt P08908); experiment: Displacement of [3H]8-OH-DPAT from human cloned 5-HT1A receptor expressed in human HeLa cells; assay type: cell-based
T2 sequence (P08908 whole entry): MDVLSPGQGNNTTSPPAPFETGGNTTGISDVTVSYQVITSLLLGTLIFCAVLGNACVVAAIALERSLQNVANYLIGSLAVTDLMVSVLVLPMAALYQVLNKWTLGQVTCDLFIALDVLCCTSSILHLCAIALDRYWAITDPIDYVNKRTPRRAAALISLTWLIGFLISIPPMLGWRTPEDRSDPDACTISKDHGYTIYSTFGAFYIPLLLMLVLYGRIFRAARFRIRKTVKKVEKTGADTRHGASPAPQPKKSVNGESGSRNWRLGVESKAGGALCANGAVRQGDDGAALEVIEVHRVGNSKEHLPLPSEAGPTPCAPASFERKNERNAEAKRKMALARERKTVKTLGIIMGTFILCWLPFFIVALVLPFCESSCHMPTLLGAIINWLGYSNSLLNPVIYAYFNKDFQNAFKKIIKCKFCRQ
How it was run: (§1)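 Compounds at 0.1 nM–10 µM in 50 mM Tris-HCl pH 7.4, 5 mM MgSO4, 120 min at 37 °C. Filtered on PEI-soaked GF/C. Nonspecific binding with 10 µM 8-OH-DPAT. […] Mean of three experiments, triplicate samples.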

[3] = biological target: T3, ATP-dependent translocase ABCB1 (Homo sapiens, UniProt P08183); experiment: Inhibition of ABCB1 in human Caco-2 cells assessed as ATPase activation at 100 uM after 2 hrs; assay type: cell-based; conditions: caco-2, 2 h
How it was run: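 Caco-2 cells seeded at 2 × 10⁴ cells/well and held overnight at 37 °C, 5% CO2. Exposed to compound in complete medium for 2 h at 37 °C. Cells then lysed and ATP read by luciferase luminescence after 10 min dark adaptation. Tested at 100 µM; a positive response is reported as a percentage.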

[4] = biological target: T4, 5-hydroxytryptamine receptor 1A (Homo sapiens) (UniProt P08908); experiment: Displacement of [3H]8-OH-DPAT from human cloned 5-HT1A receptor expressed in human HeLa cells at 10 uM; assay type: cell-based
T4 sequence (whole entry): T2 sequence (P08908 whole entry)
How it was run: as §1

[5] = biological target: T3, ATP-dependent translocase ABCB1; experiment: Inhibition of ABCB1-mediated [3H]vinblastine transportation in human Caco-2 cells; assay type: cell-based
How it was run: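 Caco-2 monolayers grown 21 days (TEER >800 Ω × cm²). 20 nM [3H]vinblastine added to the basolateral side with or without compound (200 nM–400 µM) for 120 min at 37 °C. Appearance on the apical side measured by scintillation counting. IC50 from nonlinear fit. Mean of three experiments, triplicate samples.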

[6] = biological target: T3, ATP-dependent translocase ABCB1; experiment: Inhibition of ABCB1 transfected in MDCK cells assessed as increase in calcein-AM accumulation; assay type: cell-based
D(2) dopamine receptor [7] = biological target: T1, D(2) dopamine receptor; experiment: Displacement of [3H]spiroperidol from human cloned dopaminergic D2 receptor expressed in rat C6 cells at 10 uM; assay type: cell-based
How it was run: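 Buffer was 50 mM Tris, 10 mM MgCl2, 1 mM EDTA, pH 7.4. Incubated 60 min at 27 °C, then filtered on PEI-soaked GF/C. Nonspecific binding with 10 µM haloperidol.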

ABCB1 = ABCB1 (Homo sapiens, UniProt P08183); experiment: Activation of ABCB1 in human Caco-2 cells assessed as ATPase activation at 100 uM after 2 hrs
Sequence of ABCB1 (P08183 whole entry): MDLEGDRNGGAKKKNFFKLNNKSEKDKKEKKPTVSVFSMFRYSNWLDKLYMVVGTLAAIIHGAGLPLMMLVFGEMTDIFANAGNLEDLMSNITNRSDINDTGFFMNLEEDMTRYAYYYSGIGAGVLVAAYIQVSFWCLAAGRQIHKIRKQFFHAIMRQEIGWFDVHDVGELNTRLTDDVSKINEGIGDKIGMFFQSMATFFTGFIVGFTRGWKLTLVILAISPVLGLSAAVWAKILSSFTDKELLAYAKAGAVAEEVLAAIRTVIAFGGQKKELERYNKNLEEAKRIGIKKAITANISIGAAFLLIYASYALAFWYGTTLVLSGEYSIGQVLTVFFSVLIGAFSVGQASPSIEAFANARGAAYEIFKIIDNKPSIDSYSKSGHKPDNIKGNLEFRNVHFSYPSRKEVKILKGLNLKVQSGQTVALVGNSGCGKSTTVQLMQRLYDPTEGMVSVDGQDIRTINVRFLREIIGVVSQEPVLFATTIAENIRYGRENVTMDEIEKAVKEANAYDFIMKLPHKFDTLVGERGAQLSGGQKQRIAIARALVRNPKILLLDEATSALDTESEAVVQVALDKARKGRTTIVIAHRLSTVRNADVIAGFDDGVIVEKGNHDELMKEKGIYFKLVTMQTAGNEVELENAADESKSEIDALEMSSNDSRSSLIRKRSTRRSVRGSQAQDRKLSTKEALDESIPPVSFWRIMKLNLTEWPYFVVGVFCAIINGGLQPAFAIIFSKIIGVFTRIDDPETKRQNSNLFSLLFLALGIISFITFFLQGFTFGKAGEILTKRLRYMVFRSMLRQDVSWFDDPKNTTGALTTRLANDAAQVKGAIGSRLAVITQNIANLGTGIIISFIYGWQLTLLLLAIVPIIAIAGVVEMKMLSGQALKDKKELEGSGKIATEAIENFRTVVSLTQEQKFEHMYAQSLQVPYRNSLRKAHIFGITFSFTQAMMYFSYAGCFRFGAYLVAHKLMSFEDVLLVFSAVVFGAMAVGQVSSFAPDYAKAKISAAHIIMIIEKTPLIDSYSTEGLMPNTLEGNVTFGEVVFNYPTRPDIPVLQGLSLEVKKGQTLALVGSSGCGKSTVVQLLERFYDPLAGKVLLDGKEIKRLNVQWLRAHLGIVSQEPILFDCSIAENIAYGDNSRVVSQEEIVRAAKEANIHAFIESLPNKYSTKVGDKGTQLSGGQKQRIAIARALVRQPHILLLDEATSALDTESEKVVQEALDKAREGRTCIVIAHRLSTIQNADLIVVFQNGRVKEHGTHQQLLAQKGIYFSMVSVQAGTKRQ

T3 sequence (P08183 whole entry): as above
T1 sequence (P14416 whole entry): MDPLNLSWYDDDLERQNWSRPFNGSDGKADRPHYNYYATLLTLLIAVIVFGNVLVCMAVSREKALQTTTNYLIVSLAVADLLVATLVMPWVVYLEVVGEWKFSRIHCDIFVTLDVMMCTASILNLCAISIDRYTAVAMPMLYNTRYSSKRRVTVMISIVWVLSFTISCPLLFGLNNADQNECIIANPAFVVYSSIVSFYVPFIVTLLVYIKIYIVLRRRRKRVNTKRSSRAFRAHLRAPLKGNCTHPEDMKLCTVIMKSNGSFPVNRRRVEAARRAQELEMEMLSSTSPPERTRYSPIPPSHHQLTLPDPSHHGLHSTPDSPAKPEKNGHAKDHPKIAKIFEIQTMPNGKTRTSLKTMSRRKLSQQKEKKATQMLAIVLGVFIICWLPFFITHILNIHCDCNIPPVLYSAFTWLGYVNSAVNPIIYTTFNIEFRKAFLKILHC

| Structure (SMILES) | Ratio (Caco-2) | Ki (D(2) dopamine receptor [1]) [nM] | Ki [2] [nM] | Activity [3] | inhibition [4] [%] | IC50 [5] [nM] | IC50 [6] [nM] | inhibition (D(2) dopamine receptor [7]) [%] | activation at 2 h, 100 µM (ABCB1) [%] |
| --- | --- | --- | --- | --- | --- | --- | --- | --- | --- |
| COc1cccc(CCc2ccccc2OCCCN2CCN(C)CC2)c1 | 4.7 | 565 | > 5000 | Not Active | 40 | 2500 | – | – | – |
| COc1cccc(CCc2ccccc2OCCCN2CCN(c3ncccn3)CC2)c1 | 131 | 20 | 331 | Not Active | – | 1200 | – | – | – |
| COc1cccc(CCc2ccccc2OCCCN2CCc3cc(OC)c(OC)cc3C2)c1 | 4.3 | > 1000 | > 5000 | Not Active | 36 | 140 | 90 | 35 | – |
| COc1cc2c(cc1OC)CN(CCc1ccc(NC(=O)c3cccc4c(=O)c5cccc(OC)c5[nH]c34)cc1)CC2 | – | – | – | Not Active | – | – | – | – | – |
| COc1cccc(CCc2ccccc2OCCN2CCN(C)CC2)c1 | 6.8 | 178 | > 5000 | Not Active | 48 | 800 | 7760 | – | – |
| COc1cccc(CCc2ccccc2OCCN2CCN(c3ncccn3)CC2)c1 | – | 629 | 656 | Not Active | – | – | – | – | – |
| COc1cccc(CCc2ccccc2OCCCN2CCN(c3ccc(F)cc3)CC2)c1 | – | 655 | 800 | – | – | – | – | – | 38 |
| COc1cccc(CCc2ccccc2OCCCN2CCN(c3ccccc3OC)CC2)c1 | 8.1 | 6.3 | 756 | – | – | 14000 | – | – | 20 |
| COc1cccc(CCc2ccccc2OCCCN2CCN(c3cccc(C(F)(F)F)c3)CC2)c1 | 4.4 | 1410 | 2870 | Not Active | – | 6500 | – | – | – |
| COc1cccc(CCc2ccccc2OCCCCCN2CCN(C)CC2)c1 | 2.5 | > 1000 | > 5000 | Not Active | 24 | 6820 | – | 26 | – |
| COc1cccc(CCc2ccccc2OCCN2CCc3ccccc3C2)c1 | 7.2 | > 1000 | 1310 | Not Active | – | 12000 | – | 35 | – |
| COc1cccc(CCc2ccccc2OCCCN2CCN(c3cccc(Cl)c3)CC2)c1 | 6.8 | 298 | 1130 | Not Active | – | 2500 | – | – | – |
| COc1cccc(CCc2ccccc2OCCN2CCN(c3ccc(F)cc3)CC2)c1 | 2.2 | > 1000 | 783 | – | – | 10000 | – | 38 | 10 |
| COc1cccc(CCc2ccccc2OCCN2CCN(c3cccc(C(F)(F)F)c3)CC2)c1 | 2.6 | > 1000 | 1410 | Not Active | – | 40000 | – | 31 | – |
| COc1cccc(CCc2ccccc2OCCCCCN2CCN(c3ncccn3)CC2)c1 | 7.1 | > 1000 | > 5000 | Not Active | 38 | 1720 | – | 24 | – |
| COc1cccc(CCc2ccccc2OCCCCCN2CCN(c3ccccc3OC)CC2)c1 | 5.2 | > 1000 | > 5000 | – | 14 | 1270 | – | 35 | 15 |
| COc1cccc(CCc2ccccc2OCCCCN2CCN(c3cccc(Cl)c3)CC2)c1 | 5.1 | > 1000 | 1310 | Not Active | – | 1800 | – | 35 | – |
| COc1cccc(CCc2ccccc2OCCCCN2CCc3ccccc3C2)c1 | – | > 1000 | 1330 | Not Active | – | – | – | 48 | – |
| COc1cccc(CCc2ccccc2OCCCCN2CCN(c3ccccc3OC)CC2)c1 | 3.9 | 67 | 1090 | – | – | 5800 | – | – | 54 |
| COc1cccc(CCc2ccccc2OCCCCCN2CCN(c3cccc(Cl)c3)CC2)c1 | – | > 1000 | > 5000 | Not Active | 14 | – | – | 25 | – |
| COc1cccc(CCc2ccccc2OCCCN2CCc3ccccc3C2)c1 | 6.3 | 114 | 1120 | Not Active | – | 500 | 1140 | – | – |
| COc1cccc(CCc2ccccc2OCCCCN2CCc3cc(OC)c(OC)cc3C2)c1 | 5.8 | > 1000 | > 5000 | Not Active | 18 | 190 | 160 | 40 | – |
| COc1cccc(CCc2ccccc2OCCN2CCN(c3cccc(Cl)c3)CC2)c1 | 3.6 | > 1000 | 686 | Not Active | – | 3200 | – | 43 | – |
| COc1cccc(CCc2ccccc2OCCN2CCN(c3ccccc3OC)CC2)c1 | 6.8 | 427 | 1240 | – | – | 25000 | – | – | 10 |
| COc1cccc(CCc2ccccc2OCCCCN2CCN(c3ccc(F)cc3)CC2)c1 | – | 1320 | > 5000 | – | 47 | – | – | – | 25 |
| COc1cccc(CCc2ccccc2OCCCCCN2CCN(c3ccc(F)cc3)CC2)c1 | – | 847 | > 5000 | – | 27 | – | – | – | 40 |
| COc1cccc(CCc2ccccc2OCCCCCN2CCc3ccccc3C2)c1 | 7.3 | > 1000 | > 5000 | Not Active | 15 | 3170 | – | 16 | – |
